Results on 8 molecules are retold here after paper PMC6247954 (Cell, 2018).

In data set [1] the test system is YB5 cells (silenced CMV-GFP). The data set is described as follows: GFP reactivation in YB5 measured by flow cytometry. It counts as cell-based, human. As to conditions: for GFP reactivation by GSK-3 inhibitors: YB5, multiple doses, single exposure for four days.
In data set [2] the test system is YB5 cells. The data set is described as follows: qPCR of hypermethylated silenced genes in YB5. It is filed as cell-based, human. The settings on record: for reactivation of SYNE1 and MGMT: YB5, 24hr treatment, qPCR. In general terms: Quantitative PCR measures a nucleic acid by following its amplification.
Data set [3] concerns YB5 cells. Kind of data set: Time-course RNA-seq in YB5. It is filed as cell-based, human. As to conditions: after excluding genes downregulated at 2hr/4hr.
Data set [4] concerns panel of 250 kinases. Kind of data set: Kinome screening of 250 kinases at 1μM. It counts as biochemical, human. A digest of the protocol:
(§1)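 Kinase assays were run by a contract lab on a microfluidic mobility-shift platform. Each target kinase was incubated with fluorescently labelled substrate and test compound in a standardized reaction mixture.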

For data set [5], the target named is GSK-3α (Homo sapiens, UniProt P49840). Kind of data set: Kinome screening of 250 kinases at 1μM. It is filed as biochemical. A digest of the protocol: as §1
Sequence of GSK-3α (P49840 whole entry): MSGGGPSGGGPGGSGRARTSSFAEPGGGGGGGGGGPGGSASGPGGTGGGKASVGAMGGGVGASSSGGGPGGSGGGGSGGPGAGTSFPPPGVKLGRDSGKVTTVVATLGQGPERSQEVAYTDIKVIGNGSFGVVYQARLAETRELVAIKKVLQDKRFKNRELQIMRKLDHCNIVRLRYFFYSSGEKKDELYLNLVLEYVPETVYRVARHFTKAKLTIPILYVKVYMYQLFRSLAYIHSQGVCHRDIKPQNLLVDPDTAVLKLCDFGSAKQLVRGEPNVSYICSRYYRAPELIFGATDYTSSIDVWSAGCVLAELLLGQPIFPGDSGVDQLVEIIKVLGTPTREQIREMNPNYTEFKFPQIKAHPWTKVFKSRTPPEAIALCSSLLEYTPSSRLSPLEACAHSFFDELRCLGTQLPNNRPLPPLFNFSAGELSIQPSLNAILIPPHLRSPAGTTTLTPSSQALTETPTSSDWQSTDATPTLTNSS
Data set [6] deals with GSK-3β (Homo sapiens, UniProt P49841). The data set is described as follows: Kinome screening of 250 kinases at 1μM. It is filed as biochemical. The procedure, abridged:
as §1

The test system of data set [7] is pSer2 of RNAPII CTD (CDK9 target). The data set is described as follows: Western Blot of CDK substrates after MC180295 treatment. It counts as cell-based. The settings on record: 2hrs treatment.
The subject of data set [8] is substrates of CDK4/6. Described as above. The settings on record: 2hrs treatment. It counts as cell-based.
The test system of data set [9] is CDK1/2 substrates. Described as above. It is filed as cell-based. As to conditions: 2hrs treatment.
Data set [10] addresses CDK9/CyclinT1 (Homo sapiens, UniProt P50750). Kind of data set: Isotope kinase activity assay with recombinant CDK9/CyclinT1 and BRG1. The settings on record: 1μM inhibitor, 32γ-ATP. It counts as biochemical. The procedure, abridged:
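Recombinant active full-length CDK9/Cyclin T1 (1.2 μg) pre-incubated 15 min with or without 1μM test compound. Purified BRG1 (0.8 μg) then added, 1 hr at 30 °C in KAS buffer containing 5μCi/μl 32γ-ATP. Reaction stopped by heating at 65 °C for 5 min.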

In data set [11] the test system is cancer cell lines vs normal lung fibroblast (IMR90). Kind of data set: Anti-proliferation assay. It counts as cell-based, human. The settings on record: four days after one-time exposure; 5μM HH1 or 0.1μM MC180295. The procedure, abridged: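 Cells seeded in 96-well plates at 40% confluency. Medium refreshed next day, test compound added directly, then cultured two more days at 37°C. Drug-free medium on day four. Cells trypsinised on day 5, mixed 1:1 with trypan blue and counted on an automated counter. Each sample counted at least three times and averaged; triplicate wells per condition.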

Data set [12] has as its system YB5. The data set is described as follows: Cell cycle analysis by propidium iodide staining. It counts as cell-based, human. As to conditions: four days after single exposure. A digest of the protocol:
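YB5 cells received a single drug dose 24 h after seeding, with drug-free medium replaced three days later. They were analysed four days after treatment by propidium iodide staining and FACSCalibur flow cytometry. Sub-G1 fraction was taken as the apoptotic proportion. N=3.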

In data set [13] the test system is YB5 and HCT116. Kind of data set: Soft agar colony formation assay. It counts as cell-based, human. As to conditions: single dose pre-exposure for four days. A digest of the protocol:
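Cells were pretreated with a range of test compound concentrations, kept in drug for two more days, and switched to drug-free medium the day before seeding (four days total). 1000 cells were plated in Noble agar with 2x medium (20% FBS, 2% penicillin/streptomycin). Plates were grown two weeks at 37°C, then stained with 0.005% crystal violet in 10% EtOH.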

Data set [14] relates to HL60 cell line. Kind of data set: HL60 differentiation. It is filed as cell-based, human. The settings on record: single dose exposure for four days. The procedure, abridged:
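HL60 cells received one dose 24 h after seeding, drug-free medium on day 3, and analysis on day 4. Cells were washed and stained with PI plus FITC-CD11b or isotype IgG, then read on a Guava flow cytometer. Positive controls were 1μM ATRA and 1.25% DMSO.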

For data set [15], the system named is SW48. Kind of data set: s.c. SW48 xenograft model in NSG mice. It is filed as in vivo. The procedure, abridged:
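2×10^6 SW48 cells injected s.c. into the flank of randomly assigned, gender-matched 8–10-week-old NSG mice. Once tumours were palpable, 20mg/kg test compound or vehicle given i.p. every other day, for 10 weeks. Tumour size measured by caliper (mean+SEM, Student's t-test); survival recorded in days.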

For data set [16], the system named is SW48-luc cells. Kind of data set: i.p. SW48-luc model in NSG mice. It is filed as in vivo. A digest of the protocol:
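SW48 cells transfected with ffluc2-eGFP, GFP-positive cells sorted one week later and expanded. Cells injected i.p. into male and female age- and gender-matched NSG mice. Once tumour burden was seen by bioluminescence, mice randomised to 5–20mg/kg test compound or solvent i.p. every other day (3 vehicle, 5 treated). Imaged 5 min after i.p. D-luciferin. Endpoint: natural death or ascites; survival by log-rank (Mantel-Cox).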

In data set [17] the test system is GFP and GLDC expression in tumors. The data set is described as follows: Pharmacodynamics study in NSG mice. It is filed as in vivo. As to conditions: two-week every other day treatment, qPCR. The procedure, abridged:
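Six gender-matched 8–10-week-old NSG mice randomised to vehicle or drug. 2×10^6 cells injected into the flank. 20mg/kg test compound given i.p. every other day for two weeks, starting when tumours were palpable 9 days after engraftment. Tumours homogenised, total mRNA extracted, expression measured by qPCR; N=3, mean+SEM, Student's t-test.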

Data set [18] deals with human T lymphocytes. Kind of data set: Humanized PBMC NSG mice. As to conditions: 10 mg/kg or 20 mg/kg for 14 days. It is filed as in vivo.
Data set [19] relates to ID8. Kind of data set: ID8-VEGF-Defensin syngeneic ovarian cancer mouse model. It counts as in vivo. The procedure, abridged:
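Female C57BL/6NHsd mice aged 7–8 weeks were injected i.p. with 2.5×10^5 ID8-VEGF-Defensin mouse ovarian cancer cells. From day 3, test compound (1 or 10 mg/kg) or vehicle (5% DMSO in PBS) was given i.p. every 3 days for the whole experiment. Groups were randomly assigned.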

The subject of data set [20] is CDK9. As to conditions: read-out: IC50 for CDK9; ref Asghar et al., 2015; cited from earlier work.
Data set [21] relates to CDK1. As to conditions: read-out: IC50 for CDK1; ref Asghar et al., 2015; cited from earlier work.
Data set [22] deals with CDK4. The settings on record: read-out: IC50 for CDK4; ref Asghar et al., 2015; cited from earlier work.

The structures appear in SMILES notation.

Sequence of CDK9/CyclinT1 (P50750 whole entry): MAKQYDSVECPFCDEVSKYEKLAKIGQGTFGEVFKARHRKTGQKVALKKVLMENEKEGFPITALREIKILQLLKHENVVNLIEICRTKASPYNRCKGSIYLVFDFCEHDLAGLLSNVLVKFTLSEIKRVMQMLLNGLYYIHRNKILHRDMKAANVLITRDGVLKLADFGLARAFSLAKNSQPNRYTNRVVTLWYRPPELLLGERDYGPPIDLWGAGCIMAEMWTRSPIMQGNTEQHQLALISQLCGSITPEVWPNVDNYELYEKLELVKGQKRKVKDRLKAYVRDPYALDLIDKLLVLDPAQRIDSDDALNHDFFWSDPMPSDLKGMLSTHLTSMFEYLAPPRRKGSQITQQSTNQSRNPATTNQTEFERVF
Sequence of CDK9/CyclinT1 (O60563 whole entry partner): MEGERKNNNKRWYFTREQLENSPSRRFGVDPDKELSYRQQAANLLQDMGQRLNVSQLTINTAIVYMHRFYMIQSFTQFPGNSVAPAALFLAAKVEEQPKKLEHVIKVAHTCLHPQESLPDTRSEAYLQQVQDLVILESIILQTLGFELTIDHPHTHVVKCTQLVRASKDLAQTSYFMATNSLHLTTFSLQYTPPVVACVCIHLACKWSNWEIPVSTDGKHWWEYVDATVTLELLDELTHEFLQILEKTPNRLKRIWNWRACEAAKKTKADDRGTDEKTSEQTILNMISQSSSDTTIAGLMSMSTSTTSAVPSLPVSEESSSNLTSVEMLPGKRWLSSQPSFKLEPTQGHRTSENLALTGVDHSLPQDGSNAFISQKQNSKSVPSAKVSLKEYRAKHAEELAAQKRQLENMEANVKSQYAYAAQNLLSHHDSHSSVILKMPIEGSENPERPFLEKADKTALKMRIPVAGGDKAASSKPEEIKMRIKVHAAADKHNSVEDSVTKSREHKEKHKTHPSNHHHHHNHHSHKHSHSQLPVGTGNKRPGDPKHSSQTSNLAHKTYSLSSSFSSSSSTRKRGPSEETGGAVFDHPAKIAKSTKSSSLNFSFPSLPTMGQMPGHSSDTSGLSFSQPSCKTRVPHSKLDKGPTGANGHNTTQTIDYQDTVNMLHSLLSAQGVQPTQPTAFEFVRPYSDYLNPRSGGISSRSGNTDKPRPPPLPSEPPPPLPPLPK
Sequence of GSK-3β (P49841 whole entry): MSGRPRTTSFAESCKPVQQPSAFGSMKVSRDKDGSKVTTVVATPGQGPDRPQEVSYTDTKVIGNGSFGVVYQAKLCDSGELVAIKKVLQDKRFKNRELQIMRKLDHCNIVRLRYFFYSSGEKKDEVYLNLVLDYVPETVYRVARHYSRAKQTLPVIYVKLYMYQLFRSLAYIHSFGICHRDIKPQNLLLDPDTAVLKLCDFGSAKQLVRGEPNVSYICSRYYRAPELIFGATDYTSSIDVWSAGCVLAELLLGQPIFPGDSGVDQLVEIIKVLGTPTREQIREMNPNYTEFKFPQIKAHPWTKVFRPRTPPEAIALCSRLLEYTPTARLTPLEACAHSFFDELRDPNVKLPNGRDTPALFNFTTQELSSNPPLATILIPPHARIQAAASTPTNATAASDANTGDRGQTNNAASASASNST

As for `Cc1c[nH]c(-c2cnc(NCCNc3ccc(C#N)cn3)nc2-c2ccc(Cl)cc2Cl)n1` [CHR99021], the “GFP reactivation by GSK-3 inhibitors” value in data set [1] is given as “no GFP reactivation”.
For `Nc1ncn([C@H]2C[C@H](O)[C@@H](CO)O2)c(=O)n1` [DAC, decitabine], the “time to reactivation of hypermethylated genes” value in [2] (YB5, daily 100nM, for most genes) is given as “at least 24 hrs”. The “silenced genes (RPKM < 0.31) up” value in data set [3] came to 1238 genes.
`[Cl-].[Li+]` [LiCl]: the “GFP reactivation by GSK-3 inhibitors” value in data set [1] was “no GFP reactivation”.
As to `Nc1nc(N[C@H]2CC3CCC2C3)sc1C(=O)c1ccccc1[N+](=O)[O-]` (stereo partly drawn) [MC180295, (4-amino-2-(((2S)-bicyclo[2.2.1]heptan-2-yl)amino)thiazol-5-yl)(2-nitrophenyl)methanone], in data set [4], the “selectivity within the human kinome” value is “highly selective against CDKs”. In data set [5], the “inhibition of GSK-3α” value was “inhibited”. The “inhibition of GSK-3β” value in data set [6] is listed as “inhibited”. Also, the “GFP+ cells” value in data set [1] (YB5, 500nM, four days after single dose) is ~ 60%. In addition, the “concentration active for GFP reactivation” value in data set [1] (YB5, four days after single dose) was found to be 50 nM. Further, the “dephosphorylation of Ser2 (pSer2)” value in data set [7] was “dephosphorylated at nanomolar doses”. The “effect on substrates of CDK4/6” value in [8] was “only affected at substantially higher doses”. In data set [9], the “effect on CDK1/2 substrates” value was “not affected at all”. The “phosphorylation of RNA-Pol-ll CTD, BRG1 and CDK9 by CDK9” value in data set [10] is listed as “unphosphorylated after CDK9 inhibition”. In [11], the “reduction of proliferation, cancer cells compared to IMR90” value is “more effective in reducing proliferation of cancer cells”. In addition, in data set [12], the cell cycle arrest entry was “no cell cycle arrest” and the sub-G1 subpopulation entry is listed as “an increase in the sub-G1 subpopulation”. Moreover, in data set [13], the “reduction of colony formation in soft agar” value is on record as 30–80%. The “induction of differentiation marker CD11b” value in data set [14] was “significant induction”. For the same molecule, the mouse survival result in data set [15] (20mg/kg i.p. qod) is on record as “improved mouse survival”. Moreover, in [15] (20mg/kg qod), the “toxicity as measured by body weight” value is “without causing overt toxicity” and the tumor growth entry is reported as “tumors grew slower”. For the same molecule, in data set [16] (every other day treatment), the body weights result is given as “did not affect body weights”. In addition, the “survival of the mice” value in [16] (i.p. every other day, log-rank test) is “significantly extend survival”. In addition, in data set [17], the “reactivation of GFP and GLDC in tumors” value is “reactivated GFP and GLDC in a dose dependent manner”. Further, in data set [18], the “killing of human T lymphocytes in vivo” value is “did not kill human T lymphocytes”; the “ratio of CD4 and CD8 T cells in vivo” value is “did not affect the ratio of CD4 and CD8 T cells”.
Turning to `O=C(/C=C/N1C[C@H]2C[C@@H]1CN2c1ccccn1)c1ccccc1O` [PFI-3], the “effect on GFP activation by CDK9 inhibitors” value in data set [1] (YB5, 72hr daily pretreatment followed by 24hr co-treatment with HH1 or iCDK9) is reported as “inhibited GFP activation by CDK9 inhibitors in a dose-dependent manner”.
Consider `CC(C)(C)c1cnc(CSc2cnc(NC(=O)C3CCNCC3)s2)o1` [SNS-032], for which the tumor growth result in data set [15] (20mg/kg qod) was “tumors grew slower”. In data set [19] (10mg/kg), the survival result is listed as “extended survival” and the “tumor burden (ascites fluid)” value is reported as “reduced tumor burden”. Also, in [19] (flow cytometry of ascites), the “activated dendritic cells (CD80/CD86+ and CD11c/MHCII+) in the tumor microenvironment” value was “increased populations of activated dendritic cells”; the “immune cells (CD45+) and T cells (CD3+) in the tumor microenvironment” value was “increased populations of immune cells (CD45+) and T cells (CD3+)”.
The term IC50 denotes the point on the concentration scale where inhibition reaches its midpoint. Take `CN1CC[C@H](c2c(O)cc(O)c3c(=O)cc(-c4ccccc4Cl)oc23)[C@H](O)C1` [flavopiridol]: the “reactivation of SYNE1 and MGMT” value in data set [2] is listed as “led to gene reactivation”. The “phosphorylation of RNA-Pol-ll CTD, BRG1 and CDK9 by CDK9” value in data set [10] is given as “unphosphorylated after CDK9 inhibition”. The IC50 is […] in [20], […] in [21] and […] in [22].
For `NC1CCC(Nc2cc(-c3cccc(NCc4cccc(F)c4)n3)c(Cl)cn2)CC1` (centres unmarked) [iCDK9], the “reactivation of SYNE1 and MGMT” value in data set [2] was “led to gene reactivation”.
